From ChEMBL document CHEMBL3085690, “Naturally occurring antimicrobial peptide OH-CATH30 selectively regulates the innate immune response to protect against sepsis” (J Med Chem, 2013)
Calls of active or inactive are those of the source. The rule behind the calls is not given here. Peptide text beside a SMILES is read from it.

Assays:
RAW264.7 [1] = test: Inhibition of LPS-induced TNFalpha production in mouse RAW264.7 cells 2 to 50 ug/ml after 6 hrs by ELISA; assay type: functional, cell-based
BMDM = test: Induction of CXCL3 mRNA up-regulation in mouse BMDM at 20 ug/ml after 3 hrs by qRT-PCR analysis; assay type: functional
Summary of the method: (§1)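 Murine BMDMs stimulated with peptide, then target mRNA quantified by qRT-PCR. Expression normalized to GAPDH, with untreated cells set to 1.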

[2] = Induction of IL-17alpha mRNA up-regulation in mouse BMDM at 20 ug/ml after 3 hrs by qRT-PCR analysis relative to control; assay type: functional; summary of the method: as §1
[3] = Increase of CXCL2 protein level in mouse BMDM at 10 ug/ml after 18 hrs by ELISA; assay type: functional
Summary of the method: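 Bone marrow-derived macrophages (RPMI 1640, 10% FCS, 20% L929-conditioned medium) stimulated with peptide for 18 h. Cytokines and chemokines in culture supernatant quantified by sandwich ELISA. Mean ± SD from three independent experiments, unpaired t test.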

Mus musculus [4] = test: Stimulation of innate immune response in Kunming mouse assessed as increase of IL-1Ra level in peritoneal lavage at 10 mg/kg, ip after 5 hrs; assay type: functional, organism-based; design: dose 10 mg/kg
Summary of the method: (§2)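 Female Kunming mice (18−22 g) received a single ip injection of peptide at 10 mg/kg in sterile saline. Peritoneal lavage was collected in 2 mL of cold sterile saline 5 h later, and cytokines and chemokines were measured by ELISA. Data are mean ± SD from four mice, compared by unpaired t test.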

[5] = Increase of CXCL2 production in mouse BMDM after 6 hrs by ELISA in presence of JNK inhibitor SP600125; assay type: functional
Mus musculus [6] = test: Stimulation of innate immune response in Kunming mouse infected with Pseudomonas aeruginosa ATCC 27853 assessed as reduction of bacterial burden in peritoneal lavage by measuring survival rate at 10 mg/kg, ip administered 5 hrs before bacterial infection measured up to 7 days; assay type: functional, organism-based; design: dose 10 mg/kg
Summary of the method: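 Peptide at 10 mg/kg ip was given 5 h before ip challenge with E. coli 25922 (2.5 × 10^8 CFU), P. aeruginosa 27853 (8 × 10^7 CFU) or S. aureus 25923 (2 × 10^8 CFU) per mouse. Viable bacteria were counted in peritoneal lavage collected in 2 mL of cold saline (n = 7, 6 and 8 respectively; unpaired t test). Survival was recorded for up to 7 days.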

[7] = biological target: Transcription factor p65 (Mus musculus) (UniProt Q04207); test: Activation of NFkappaB p65 in mouse BMDM assessed as phosphorylation at 10 ug/ml after 15 to 30 mins by Western blotting
Sequence of Transcription factor p65 (Mus musculus) (Q04207 whole entry): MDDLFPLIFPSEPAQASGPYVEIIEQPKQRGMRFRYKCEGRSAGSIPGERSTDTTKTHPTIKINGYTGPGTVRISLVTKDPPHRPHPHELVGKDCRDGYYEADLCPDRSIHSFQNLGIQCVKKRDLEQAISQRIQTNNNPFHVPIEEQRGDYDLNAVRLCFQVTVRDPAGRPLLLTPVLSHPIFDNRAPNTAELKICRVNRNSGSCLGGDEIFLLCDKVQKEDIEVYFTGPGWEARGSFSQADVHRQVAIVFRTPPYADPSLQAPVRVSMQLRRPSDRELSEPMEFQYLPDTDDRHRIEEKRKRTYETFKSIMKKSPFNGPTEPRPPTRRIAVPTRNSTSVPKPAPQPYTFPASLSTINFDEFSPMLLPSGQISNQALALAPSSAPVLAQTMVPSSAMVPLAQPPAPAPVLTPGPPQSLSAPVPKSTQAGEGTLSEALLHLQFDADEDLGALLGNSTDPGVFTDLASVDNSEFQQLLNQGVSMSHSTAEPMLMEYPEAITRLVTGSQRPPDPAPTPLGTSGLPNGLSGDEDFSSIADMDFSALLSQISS
Summary of the method: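 BMDMs came from mouse bone marrow cultured in RPMI 1640 with 10% FCS and 20% L929-conditioned medium. After treatment, lysates were run on 10% SDS−PAGE, transferred to PVDF, blocked with 5% BSA, and probed for phospho-p65. Detection used an HRP anti-rabbit IgG secondary and chemiluminescence.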

Mus musculus [8] = test: Stimulation of innate immune response in Kunming mouse assessed as increase of TNFalpha level in peritoneal lavage at 10 mg/kg, ip after 5 hrs; assay type: functional, organism-based; design: dose 10 mg/kg; summary of the method: as §2
Mus musculus [9] = test: Stimulation of innate immune response in Kunming mouse assessed as protection against drug-resistant Escherichia coli-induced mortality by measuring survival rate at 10 mg/kg, ip administered 5 hrs before bacterial infection measured up to 7 days; assay type: functional; details: route intraperitoneal
Summary of the method: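 Female Kunming mice (18−22 g) were dosed ip in sterile saline at 10 mg/kg, 5 h before ip challenge with clinical drug-resistant isolates: E. coli (n = 12), P. aeruginosa (n = 10) or S. aureus (n = 15). Survival was recorded for up to 7 days, with checks every 6 h and euthanasia by CO2 at the humane end point.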

Mus musculus [10] = test: Stimulation of innate immune response in Kunming mouse infected with Pseudomonas aeruginosa ATCC 27853 assessed as effect on TNFalpha production in peritoneal lavage at 10 mg/kg, ip after 5 hrs by ELISA; assay type: functional, organism-based; design: dose 10 mg/kg
RAW264.7 [11] = test: Induction of H2O2 production in mouse RAW264.7 cells; assay type: functional, cell-based

Question: Which results are given for `CC[C@H](C)[C@H](NC(=O)[C@@H](NC(=O)[C@H](CCCNC(=N)N)NC(=O)[C@@H]1CCCN1C(=O)[C@H](CCCCN)NC(=O)[C@H](CCCCN)NC(=O)[C@H](Cc1ccccc1)NC(=O)[C@H](Cc1ccccc1)NC(=O)[C@H](CCCCN)NC(=O)[C@H](CCCCN)NC(=O)[C@H](C)NC(=O)[C@H](CCCNC(=N)N)NC(=O)[C@H](CCCCN)NC(=O)[C@H](CCCCN)NC(=O)[C@@H](NC(=O)[C@H](CO)NC(=O)[C@H](CC(N)=O)NC(=O)[C@H](CCCCN)NC(=O)[C@H](CC(C)C)NC(=O)[C@H](CCCCN)NC(=O)[C@H](CCCCN)NC(=O)[C@H](Cc1ccccc1)NC(=O)[C@H](Cc1ccccc1)NC(=O)[C@@H](N)CCCCN)C(C)C)C(C)C)C(=O)NCC(=O)N[C@H](C(=O)N[C@@H](CO)C(=O)N[C@H](C(=O)N1CCC[C@H]1C(=O)N[C@@H](Cc1ccccc1)C(=O)O)[C@@H](C)CC)C(C)C` (H-KFFKKLKNSVKKRAKKFFKKPRVIGVSIPF-OH)?
Answer: inhibition (RAW264.7 [1]): Active; Activity (BMDM): Active; fold change (FC) [2]: 51; Activity [3]: 1450 pg/mL; Activity (Mus musculus [4]): Active; Activity [5]: 952 pg/mL; Activity (Mus musculus [6]): Active; Activity [7]: inactive; Activity (Mus musculus [8]): inactive; survival at 10 mg/kg (Mus musculus [9]): 92.5%; Activity (Mus musculus [10]): inactive; Activity (RAW264.7 [11]): inactive
